From ChEMBL document CHEMBL1806370, “Development of novel naphthalimide derivatives and their evaluation as potential melanoma therapeutics” (Eur J Med Chem, 2011)

Key:
[1] = tested on: UACC-903; test: Cytotoxicity against human UACC-903 cells assessed as decrease in cell viability after 24 hrs by MTS assay; format: functional, cell-based
Summary of the method: (§1)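 Cells in DMEM with 10% FBS at 37 °C and 5% CO2 were plated at 5×10^3 per well and grown 24 h. They were then exposed 24 or 72 h to 0.5, 1, 5, 10, 25 and 50 µM, with final DMSO 0.5% and DMSO controls. MTS/PMS was added for 4 h at 37 °C. A492 was read with the medium blank subtracted and expressed as % of control. IC50 was taken from three independent experiments (mean ± S.E.).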

[2] = tested on: A375-S2; test: Cytotoxicity against human A375-S2 cells assessed as decrease in cell viability after 24 hrs by MTS assay; format: functional, cell-based; summary of the method: as §1
[3] = tested on: 1205Lu; test: Cytotoxicity against human 1205 Lu cells assessed as decrease in cell viability after 24 hrs by MTS assay; format: functional, cell-based; summary of the method: as §1
[4] = tested on: UACC-903; test: Cytotoxicity against human UACC-903 cells assessed as decrease in cell viability after 72 hrs by MTS assay; format: functional, cell-based; summary of the method: as §1
[5] = tested on: A375-S2; test: Cytotoxicity against human A375-S2 cells assessed as decrease in cell viability after 72 hrs by MTS assay; format: functional, cell-based; summary of the method: as §1
[6] = tested on: 1205Lu; test: Cytotoxicity against human 1205 Lu cells assessed as decrease in cell viability after 72 hrs by MTS assay; format: functional, cell-based; summary of the method: as §1
[7] = tested on: UACC-903; test: Cytotoxicity against human UACC-903 cells after 24 hrs by MTS assay; format: functional, cell-based; conditions: UACC-903, 24 h; summary of the method: as §1
[8] = Cytotoxicity against human A375-S2 cells after 24 hrs by MTS assay; format: functional, cell-based; conditions: A375-S2, 24 h; summary of the method: as §1
[9] = Cytotoxicity against human SK-MEL-37 cells after 24 hrs by MTS assay; format: functional, cell-based; summary of the method: as §1
[10] = Cytotoxicity against human 1205 Lu cells after 24 hrs by MTS assay; format: functional, cell-based; summary of the method: as §1
[11] = tested on: UACC-903; test: Cytotoxicity against human UACC-903 cells after 72 hrs by MTS assay; format: functional, cell-based; conditions: UACC-903, 72 h; summary of the method: as §1
[12] = Cytotoxicity against human A375-S2 cells after 72 hrs by MTS assay; format: functional, cell-based; conditions: A375-S2, 72 h; summary of the method: as §1
[13] = Cytotoxicity against human SK-MEL-37 cells after 72 hrs by MTS assay; format: functional, cell-based; summary of the method: as §1
[14] = Cytotoxicity against human 1205 Lu cells after 72 hrs by MTS assay; format: functional, cell-based; summary of the method: as §1
[15] = tested on: UACC-903; test: Induction of apoptosis in human UACC-903 cells assessed as early apoptotic cells at 1 uM after 24 hrs using annexin-V-PE/7-AAD double staining by flow cytometry; format: functional
Summary of the method: (§2)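 UACC 903 cells were exposed 24 h at 37 °C to 1, 5 or 25 µM, with DMSO as control. Cells were harvested, washed twice in cold PBS and resuspended at 1×10^6 cells/mL in binding buffer. They were stained with 7-AAD plus PE Annexin V for 20 min at room temperature in the dark and run by flow cytometry within 1 h. Gating: double-negative live, 7-AAD+ dead, Annexin V+/7-AAD− early apoptotic. Three separate experiments.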

[16] = tested on: UACC-903; test: Induction of apoptosis in human UACC-903 cells assessed as late apoptotic cells at 1 uM after 24 hrs using annexin-V-PE/7-AAD double staining by flow cytometry; format: functional; summary of the method: as §2
[17] = tested on: UACC-903; test: Induction of apoptosis in human UACC-903 cells assessed as non-viable cells at 1 uM after 24 hrs using annexin-V-PE/7-AAD double staining by flow cytometry; format: functional; summary of the method: as §2
[18] = tested on: UACC-903; test: Induction of apoptosis in human UACC-903 cells assessed as viable cells at 1 uM after 24 hrs using annexin-V-PE/7-AAD double staining by flow cytometry; format: functional; conditions: UACC-903, 24 h, read-out: Activity; summary of the method: as §2
[19] = tested on: UACC-903; test: Induction of apoptosis in human UACC-903 cells assessed as early apoptotic cells at 5 uM after 24 hrs using annexin-V-PE/7-AAD double staining by flow cytometry; format: functional; summary of the method: as §2
[20] = tested on: UACC-903; test: Induction of apoptosis in human UACC-903 cells assessed as late apoptotic cells at 5 uM after 24 hrs using annexin-V-PE/7-AAD double staining by flow cytometry; format: functional; summary of the method: as §2
[21] = tested on: UACC-903; test: Induction of apoptosis in human UACC-903 cells assessed as non-viable cells at 5 uM after 24 hrs using annexin-V-PE/7-AAD double staining by flow cytometry; format: functional; summary of the method: as §2
[22] = tested on: UACC-903; test: Induction of apoptosis in human UACC-903 cells assessed as viable cells at 5 uM after 24 hrs using annexin-V-PE/7-AAD double staining by flow cytometry; format: functional; conditions: UACC-903, 24 h, read-out: Activity; summary of the method: as §2
[23] = tested on: UACC-903; test: Induction of apoptosis in human UACC-903 cells assessed as early apoptotic cells at 25 uM after 24 hrs using annexin-V-PE/7-AAD double staining by flow cytometry; format: functional; summary of the method: as §2
[24] = tested on: UACC-903; test: Induction of apoptosis in human UACC-903 cells assessed as late apoptotic cells at 25 uM after 24 hrs using annexin-V-PE/7-AAD double staining by flow cytometry; format: functional; summary of the method: as §2
[25] = tested on: UACC-903; test: Induction of apoptosis in human UACC-903 cells assessed as non-viable cells at 25 uM after 24 hrs using annexin-V-PE/7-AAD double staining by flow cytometry; format: functional; summary of the method: as §2
[26] = tested on: UACC-903; test: Induction of apoptosis in human UACC-903 cells assessed as viable cells at 25 uM after 24 hrs using annexin-V-PE/7-AAD double staining by flow cytometry; format: functional; conditions: UACC-903, 24 h, read-out: Activity; summary of the method: as §2
[27] = tested on: UACC-903; test: Induction of apoptosis in human UACC-903 cells assessed as increase in apoptotic cells after 24 hrs using annexin-V-PE/7-AAD double staining by flow cytometry; format: functional, cell-based; summary of the method: as §2
[28] = tested on: Mus musculus; test: Systemic toxicity in Swiss Webster mouse assessed as mortality at 15 mg/kg, ip administered every day for 28 days; format: organism-based; parameters: dose 15 mg/kg, route intraperitoneal; conditions: in vivo, 672 h
Summary of the method: (§3)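 Swiss Webster mice, n = 4 per group, dosed i.p. once daily for 28 days at 5, 7.5, 10 or 15 mg/kg body weight. Body weight recorded twice per week; deaths noted over the dosing period.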

[29] = tested on: Mus musculus; test: Systemic toxicity in Swiss Webster mouse assessed as weight loss at 10 mg/kg, ip administered every day for 28 days; format: organism-based; parameters: dose 10 mg/kg, route intraperitoneal; conditions: in vivo, 672 h; summary of the method: as §3
[30] = tested on: Mus musculus; test: Systemic toxicity in Swiss Webster mouse assessed as mortality at 10 mg/kg, ip administered every day for 28 days; format: organism-based; parameters: dose 10 mg/kg, route intraperitoneal; conditions: in vivo, 672 h; summary of the method: as §3
[31] = tested on: UACC-903; test: Antitumor activity against human UACC-903 cells xenografted in athymic Harlan Sprague-Dawley nude mouse assessed as reduction in tumor growth at 8.5 to 10 mg/kg, ip administered thrice per week for 24 days measured after 21 days; format: functional; conditions: dose mg/kg 8.5-10; route intraperitoneal
Summary of the method: (§4)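 Female athymic nude mice, 4–6 weeks old, received 5×10^6 UACC 903 cells s.c. in DMEM/10% FBS above both rib cages. After six days they were randomized at 5 mice/group, 2 tumors/mouse. Dosing was i.p. Mon/Wed/Fri, with one arm dosed daily; controls got DMSO vehicle. Tumor dimensions (calipers, mm³) and body weight were recorded three times weekly.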

[32] = tested on: Mus musculus; test: Systemic toxicity in athymic Harlan Sprague-Dawley nude mouse xenografted with human UACC-903 cells assessed as reduction in body weight at 8.5 to 10 mg/kg, ip administered thrice a week for 24 days; format: organism-based; parameters: dose 8.5-10 mg/kg, route intraperitoneal; conditions: in vivo, 576 h; summary of the method: as §4
[33] = tested on: SK-MEL-37 (Homo sapiens); test: Cytotoxicity against human SK-MEL-37 cells assessed as decrease in cell viability after 24 hrs by MTS assay
[34] = tested on: SK-MEL-37 (Homo sapiens); test: Cytotoxicity against human SK-MEL-37 cells assessed as decrease in cell viability after 72 hrs by MTS assay

Compound | Activity [1] | Activity [2] | Activity [3] | Activity [4] | Activity [5] | Activity [6] | IC50 [7] [µM] | IC50 [8] [µM] | IC50 [9] [µM] | IC50 [10] [µM] | IC50 [11] [µM] | IC50 [12] [µM] | IC50 [13] [µM] | IC50 [14] [µM] | Activity [15] [%] | Activity [16] [%] | Activity [17] [%] | viability at 1 µM [18] [%] | Activity [19] [%] | Activity [20] [%] | also measured
O=C1c2cccc3cccc(c23)C(=O)N1CCCCCCN=C=S | Dose-dependent effect | Dose-dependent effect | Dose-dependent effect | Dose-dependent effect | Dose-dependent effect | Dose-dependent effect | 9.02 | 5.07 | 3.07 | 11.5 | 7.6 | 3.54 | 1.67 | 5.25 | 12.9 | 6.25 | 2.99 | 77.8 | 49.6 | 28.7 | Activity [21]: 2.11%; viability at 5 µM [22]: 19.6%; Activity [23]: 71.6%; Activity [24]: 8.56%; Activity [25]: 1.15%; viability at 25 µM [26]: 18.7%; Activity [27]: Dose-dependent effect; Activity [28]: Toxic; Activity [29]: Non-toxic; Activity [30]: Non-toxic; growth inhibition (GI) [31]: 50%; Activity [32]: Non-toxic; Activity [33]: Dose-dependent effect; Activity [34]: Dose-dependent effect
O=C1c2cccc3cccc(c23)C(=O)N1CCCCN=C=S | Dose-dependent effect | Dose-dependent effect | Dose-dependent effect | Dose-dependent effect | Dose-dependent effect | Dose-dependent effect | 10.7 | 6.89 | 3.89 | 4.88 | 5.17 | 3.47 | 2.12 | 3.03 | 21.1 | 9.79 | 6.42 | 62.7 | 34.9 | 16 | Activity [21]: 9.69%; viability at 5 µM [22]: 39.4%; Activity [23]: 51.7%; Activity [24]: 19.3%; Activity [25]: 6.43%; viability at 25 µM [26]: 22.5%; Activity [27]: Dose-dependent effect; Activity [28]: Toxic; Activity [29]: Non-toxic; Activity [30]: Non-toxic; growth inhibition (GI) [31]: 30%; Activity [32]: Non-toxic; Activity [33]: Dose-dependent effect; Activity [34]: Dose-dependent effect
